Assay outcomes deposited in PubChem BioAssay by several laboratories.
Cl transport mod: KCC2 cotransporter modulators, thallium flux, primary screen, cell-based, HEK293 KCC2, FluoZin-2 fluorescence, MLSMR | KCC2 cells, thallium flux FluoZin-2 fluorescence | B-score of Tl+ flux slope (higher = more flux/activation; lower = inhibition) at 10 µM | 2.2% of 190,000 active | AID 1456, 2008;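 active = thallium flux slope and its plate-corrected score both differing from the plate sample mean at a set confidence after two filtering rounds, in either direction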;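 note: slope of fluorescence scaled to starting intensity during 10 to 20 s after thallium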
Target sequence (Q9H2X9 whole entry, looked up): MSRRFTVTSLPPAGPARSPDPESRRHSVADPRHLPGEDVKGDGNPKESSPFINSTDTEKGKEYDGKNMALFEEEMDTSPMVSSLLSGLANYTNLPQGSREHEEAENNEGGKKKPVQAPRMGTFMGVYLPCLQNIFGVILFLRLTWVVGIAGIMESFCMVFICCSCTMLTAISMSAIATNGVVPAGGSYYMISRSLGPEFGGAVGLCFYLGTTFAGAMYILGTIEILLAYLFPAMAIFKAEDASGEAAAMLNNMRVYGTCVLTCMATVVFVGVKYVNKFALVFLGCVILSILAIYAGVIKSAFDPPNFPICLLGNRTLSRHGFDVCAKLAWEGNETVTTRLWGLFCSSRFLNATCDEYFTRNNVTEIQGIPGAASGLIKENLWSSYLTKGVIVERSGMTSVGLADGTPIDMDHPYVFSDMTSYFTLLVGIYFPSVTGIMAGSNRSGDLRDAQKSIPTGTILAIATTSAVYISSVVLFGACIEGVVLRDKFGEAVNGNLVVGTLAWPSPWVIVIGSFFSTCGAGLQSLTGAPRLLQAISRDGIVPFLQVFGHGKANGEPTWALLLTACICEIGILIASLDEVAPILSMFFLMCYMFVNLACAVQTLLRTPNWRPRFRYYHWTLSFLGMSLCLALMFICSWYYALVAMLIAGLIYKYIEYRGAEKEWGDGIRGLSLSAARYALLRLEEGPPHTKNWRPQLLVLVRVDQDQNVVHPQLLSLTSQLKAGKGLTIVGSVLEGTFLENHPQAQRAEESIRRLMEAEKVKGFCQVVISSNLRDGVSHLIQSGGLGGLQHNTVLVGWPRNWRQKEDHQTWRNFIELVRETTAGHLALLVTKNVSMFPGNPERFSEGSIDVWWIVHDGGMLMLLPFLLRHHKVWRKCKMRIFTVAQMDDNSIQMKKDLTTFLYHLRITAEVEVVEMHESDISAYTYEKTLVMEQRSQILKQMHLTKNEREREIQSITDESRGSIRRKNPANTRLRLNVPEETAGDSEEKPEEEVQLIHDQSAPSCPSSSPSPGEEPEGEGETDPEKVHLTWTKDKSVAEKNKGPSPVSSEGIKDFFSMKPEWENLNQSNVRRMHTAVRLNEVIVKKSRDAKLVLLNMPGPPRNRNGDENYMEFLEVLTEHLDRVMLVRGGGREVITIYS
HSV replic up: enhancers of HSV replication in host cells, fold increase, host cell viability. HSV replication augmentation in cells. maximum fold increase. 0.005% of 220,000 active. AID 1956, 2009; in the data active = maximum fold increase above about 1.5; tested in PC3 cells
STAT1 activator: STAT1 signaling activators, primary screen, cell-based, HTS, luciferase reporter; NIH 3T3 STAT1-luciferase reporter, IFN-gamma, luminescence; 100% = IFN-gamma alone, no compound; activation (% of control), % at 5.5 µM; 2.6% of 200,000 active;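 active = activation above the screen-wide mean activation plus 3 SD, cut at about 130% in these data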
STAT3 inh: IL-6 driven STAT3 reporter inhibitors, primary screen, U3A cells, luciferase, luminescence, MLSCN library; IL-6 STAT3-luciferase reporter; host cell line lacks STAT1; inhibition, % at 5.5 µM; 0.89% of 190,000 active;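 active = inhibition above the mean inhibition across all screened compounds plus 3 SD, cut at about 44% in these data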
STAT3 act: IL-6 driven STAT3 reporter potentiators, primary screen, U3A cells, luciferase, luminescence, MLSCN library. IL-6 STAT3-luciferase reporter; 100% = signal with IL-6 EC80 alone. activation (% of control), % at 5.6 µM. 0.91% of 190,000 active;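 active = activation above the screen-wide mean of compound activation plus 3 SD, cut at about 130% in these data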
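System – human U3A cells carrying STAT3-luciferase construct · Probe or stimulus – Interleukin-6, 33 ng/mL · Schedule – compound 1 h, then IL-6 6 h at 37 °C · Signal – luminescence from STAT3-driven luciferase reporter · Evaluation – percent of IL-6-only median luminescence · Benchmarks – IL-6-only high control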
STAT1 blocker: STAT1 signaling inhibitors, primary screen, cell-based, HTS, luciferase reporter. NIH 3T3 STAT1-luciferase reporter, IFN-gamma, luminescence. 0.35% of 200,000 active. inhibition, % at 5.5 µM;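 active = inhibition above a set limit, the mean inhibition across all tested compounds plus 3 SD, cut at about 34% in these data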
STAT1 act conf: STAT1 signaling activators, confirmation, cell-based, HTS, luciferase reporter | shares compounds with STAT1 activator | NIH 3T3 STAT1-luciferase reporter, IFN-gamma potentiation, luminescence; 100% = IFN-gamma EC80 alone, no compound | activation (% of control), % at 5.7 µM | 97% of 1,200 active | AID 1262, 2008;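 active = activation above a set limit carried over from the earlier primary STAT1 screen, cut at about 140% in these data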
NFkB act STAT1ct: NF-kB reporter activators, TNF-alpha stimulated, counter-screen for STAT1 activator project, cell-based, HEK293T, luciferase luminescence | 100% = TNF-alpha with vehicle only | 43% of 1,200 active | activation (% of control), % at 5.7 µM | shares compounds with STAT1 activator;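 active = activation above the mean of solvent-only control wells plus 3 SD, set per campaign, cut at about 130% in these data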;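 note: TNF-alpha given at a submaximal dose yielding about 80% of full reporter signal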
STAT3 act STAT1c: STAT3 reporter activation by STAT1 hits, confirmation, counter-screen for STAT1 activator project, U3A cells, luciferase, luminescence | shares compounds with STAT1 activator | IL-6; cells lack STAT1; 100 = IL-6 alone, no compound effect | activation (% of control), % at 5.7 µM | 46% of 1,200 active | AID 1316, 2008;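 active = activation above the solvent-only control well mean plus 3 SD, set per plate batch, cut at about 110% in these data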;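 note: higher means more STAT3 reporter activation so hits are non-selective activators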
Numbers stand for hits; 0 = inactive; - = no result shown. A selection: hits, their analogues and other compounds. The true share with any hit is near 5.5%.

SMILES	Cl transport mod	HSV replic up	STAT1 activator	STAT3 inh	STAT3 act	STAT1 blocker	STAT1 act conf	NFkB act STAT1ct	STAT3 act STAT1c
CN1CCN(c2ccc(NC(=O)CSc3ccccc3)cc2F)CC1	0	0	158	0	0	0	183	0	128
Cc1ccsc1/C=N/Nc1nc2ccccc2[nH]1	0	0	153	0	0	0	193	0	0
Cc1cc(Oc2cc(N)cc([N+](=O)[O-])c2)ccc1Cl	0	0	0	0	0	0	-	-	-
CC(=O)Nc1cccc(-c2csc(Nc3ccc(Cl)cn3)n2)c1	0	0	202	0	0	0	249	161	0
CCCCCNc1nc(-c2ccccc2)cs1	-	0	153	0	0	0	177	0	0
Cc1cc(/C=N/NC(=O)c2ccncc2)c(C)n1-c1ccccc1	0	0	0	0	0	0	-	-	-
C=CCNc1oc(/C=C/c2ccccc2)nc1C#N	-	0	155	0	0	0	197	144	114
Cc1ccc(/C=C2/CCc3c([nH]c4ccccc34)C2=O)cc1	-	-	161	0	0	0	188	141	114
Clc1ccc(-n2ncc3c(N4CCCC4)ncnc32)cc1	0	0	184	0	0	0	207	0	0
C=CCn1c(Sc2ccccc2)nc2c1c(=O)[nH]c(=O)n2C	0	0	0	0	0	0	-	-	-
O=C(OCCN(C1=NS(=O)(=O)c2ccccc21)c1ccccc1Cl)c1ccc(Cl)cc1	0	0	0	0	0	0	-	-	-
CCOc1ccc2nc(NC(=O)Nc3cccs3)sc2c1	0	0	184	0	0	0	253	149	121
CC1CCC(C(C)C)C(OC(=O)Cn2c(-c3ccc(F)cc3)[n+](C)c3ccccc32)C1 (stereo unspecified)	0	0	0	0	0	0	-	-	-
O=C(NNC(=O)c1cc([N+](=O)[O-])ccc1Cl)c1cccs1	0	0	0	0	0	0	-	-	-
NC(=O)c1c(NC(=O)c2cc3ccccc3o2)sc2c1CCC2	0	0	181	0	0	0	196	0	118
O=C(NCCSc1ccccc1)c1ccc(Br)cc1	0	0	157	0	0	0	205	0	111
COc1ccc(NC(=S)NCc2ccco2)c(OC)c1	-	0	0	0	0	0	-	-	-
O=C(NC1CCCC1)c1cc(-c2cccs2)on1	0	-	173	0	0	0	205	147	115
O=C(O)c1ccc(N/N=C/c2ccc(-c3ccccc3)cc2)cc1	0	0	220	0	0	0	321	162	0
O=C(NCc1cccc(F)c1)C1CCN(C(=O)c2sccc2-n2cccc2)CC1	0	0	0	0	0	0	-	-	-
CC(=O)Nc1ccc(N=Nc2ccc(O)cc2)cc1	0	0	152	0	0	0	155	0	111
CC(C)CSc1nnc2c(n1)[nH]c1ccccc12	0	0	153	0	0	0	249	0	0
CCc1nc(SCC(=O)c2cccs2)c2oc3ccccc3c2n1	0	0	0	0	0	0	-	-	-
CN1C(=O)c2ccc(N3CCCC3)cc2C1=O	0	0	0	0	0	0	-	-	-
CCn1c(-c2ccccc2)csc1=Nc1ccc(O)cc1	-	0	163	0	0	0	172	0	120
